Laboratory results published in ChEMBL document CHEMBL3400137, “Glycyrrhizic acid derivatives as influenza A/H1N1 virus inhibitors” (Bioorg Med Chem Lett, 2015).

Tests used:
[1] = Antiviral activity against influenza A virus (A/California/07/09(H1N1)) pdm09 infected in MDCK cells assessed as decrease in virus titer by hemagglutination assay in presence of 1% suspension of chicken erythrocytes; format: functional, Influenza A virus (A/California/07/2009(H1N1)); conditions: read-out: CD50 (the source's name)
Summary of the method: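 MDCK cells were pre-treated for 1 h at 37 °C with serial twofold compound dilutions in MEM containing 2 mM arginine, 2 mM glutamine and 2 μg/mL trypsin, then infected. Untreated infected cells served as control. Virus yield in the supernatant was read by end-point dilution hemagglutination. ED50 was the concentration giving a two-fold drop in virus production versus control. Values are means.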

[2] = Selectivity index, CTD50 for MDCK cells to EC50 for influenza A virus (A/California/07/09(H1N1)) pdm09 infected in MDCK cells; format: toxicity, cell-based; conditions: dog; for selectivity ratio: read-out: Selectivity Index; for Selectivity Index: mdck
MDCK = experiment: Cytotoxicity against MDCK cells assessed as reduction in cell viability after 48 hrs by MTT assay; format: cell-based, Canis lupus familiaris
Summary of the method: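 Compounds were taken from 5 mg/mL DMSO stocks and diluted twofold in MEM. They were applied to washed, serum-free MDCK monolayers (grown in MEM with 5% fetal calf serum) for 48 h at 37 °C. Cells were then PBS-washed and given 0.5 mg/mL MTT for 60 min at 37 °C in 5% CO2. Formazan was dissolved in DMSO and read at 535 nm. CTD50 was estimated from these readings. Values are means.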

`COC(=O)[C@H](Cc1ccccc1)NC(=O)[C@H]1O[C@@H](O[C@H]2[C@H](O[C@H]3CC[C@]4(C)[C@H]5C(=O)C=C6[C@@H]7C[C@@](C)(C(=O)N[C@@H](Cc8ccccc8)C(=O)OC)CC[C@]7(C)CC[C@@]6(C)[C@]5(C)CC[C@H]4C3(C)C)O[C@H](C(=O)N[C@@H](Cc3ccccc3)C(=O)OC)[C@@H](O)[C@@H]2O)[C@H](O)[C@@H](O)[C@@H]1O` gave a CC50 ([1]; Influenza A virus, pdm09, MDCK) of 133 µM and a selectivity ratio [2] of 28.

With `COC(=O)[C@H](Cc1ccc(O)cc1)NC(=O)[C@H]1O[C@@H](O[C@H]2[C@H](O[C@H]3CC[C@]4(C)[C@H]5C(=O)C=C6[C@@H]7C[C@@](C)(C(=O)N[C@@H](Cc8ccc(O)cc8)C(=O)OC)CC[C@]7(C)CC[C@@]6(C)[C@]5(C)CC[C@H]4C3(C)C)O[C@H](C(=O)N[C@@H](Cc3ccc(O)cc3)C(=O)OC)[C@@H](O)[C@@H]2O)[C@H](O)[C@@H](O)[C@@H]1O` the CC50 ([1]; Influenza A virus, pdm09, MDCK) was 160 µM and the selectivity ratio [2] was 18.

With `CC[C@H](C)[C@H](NC(=O)[C@H]1O[C@@H](O[C@H]2[C@H](O[C@H]3CC[C@]4(C)[C@H]5C(=O)C=C6[C@@H]7C[C@@](C)(C(=O)N[C@H](C(=O)OC)[C@@H](C)CC)CC[C@]7(C)CC[C@@]6(C)[C@]5(C)CC[C@H]4C3(C)C)O[C@H](C(=O)N[C@H](C(=O)OC)[C@@H](C)CC)[C@@H](O)[C@@H]2O)[C@H](O)[C@@H](O)[C@@H]1O)C(=O)OC` the CC50 ([1]; Influenza A virus, pdm09, MDCK) was 16.4 µM and the selectivity ratio [2] was 6.

Work on `COC(=O)[C@H](Cc1ccccc1)NC(=O)[C@H]1O[C@@H](O[C@H]2[C@H](O[C@H]3CC[C@]4(C)[C@H]5C(=O)C=C6[C@@H]7C[C@@](C)(C(=O)O)CC[C@]7(C)CC[C@@]6(C)[C@]5(C)CC[C@H]4C3(C)C)O[C@H](C(=O)N[C@@H](Cc3ccccc3)C(=O)OC)[C@@H](O)[C@@H]2O)[C@H](O)[C@@H](O)[C@@H]1O` yielded a CC50 ([1]; Influenza A virus, pdm09, MDCK) of 262 µM and a selectivity ratio [2] of 61.

With `COC(=O)[C@H](Cc1ccc(O)cc1)NC(=O)[C@H]1O[C@@H](O[C@H]2[C@H](O[C@H]3CC[C@]4(C)[C@H]5C(=O)C=C6[C@@H]7C[C@@](C)(C(=O)O)CC[C@]7(C)CC[C@@]6(C)[C@]5(C)CC[C@H]4C3(C)C)O[C@H](C(=O)N[C@@H](Cc3ccc(O)cc3)C(=O)OC)[C@@H](O)[C@@H]2O)[C@H](O)[C@@H](O)[C@@H]1O` the CC50 ([1]; Influenza A virus, pdm09, MDCK) was 255 µM and the selectivity ratio [2] was 38.

`COC(=O)[C@@H](NC(=O)[C@H]1O[C@@H](O[C@H]2[C@H](O[C@H]3CC[C@]4(C)[C@H]5C(=O)C=C6[C@@H]7C[C@@](C)(C(=O)O)CC[C@]7(C)CC[C@@]6(C)[C@]5(C)CC[C@H]4C3(C)C)O[C@H](C(=O)N[C@H](C(=O)OC)C(C)C)[C@@H](O)[C@@H]2O)[C@H](O)[C@@H](O)[C@@H]1O)C(C)C` gave a CC50 ([1]; Influenza A virus, pdm09, MDCK) of 29.1 µM and a selectivity ratio [2] of 5.

Compound `COC(=O)[C@H](Cc1c[nH]cn1)NC(=O)[C@H]1O[C@@H](O[C@H]2[C@H](O[C@H]3CC[C@]4(C)[C@H]5C(=O)C=C6[C@@H]7C[C@@](C)(C(=O)O)CC[C@]7(C)CC[C@@]6(C)[C@]5(C)CC[C@H]4C3(C)C)O[C@H](C(=O)N[C@@H](Cc3c[nH]cn3)C(=O)OC)[C@@H](O)[C@@H]2O)[C@H](O)[C@@H](O)[C@@H]1O` has a CC50 ([1]; Influenza A virus, pdm09, MDCK) of 298 µM and a selectivity ratio [2] of 15.

`COC(=O)C[C@H](NC(=O)[C@H]1O[C@@H](O[C@H]2[C@H](O[C@H]3CC[C@]4(C)[C@H]5C(=O)C=C6[C@@H]7C[C@@](C)(C(=O)O)CC[C@]7(C)CC[C@@]6(C)[C@]5(C)CC[C@H]4C3(C)C)O[C@H](C(=O)N[C@@H](CC(=O)OC)C(=O)OC)[C@@H](O)[C@@H]2O)[C@H](O)[C@@H](O)[C@@H]1O)C(=O)OC` gave a CC50 ([1]; Influenza A virus, pdm09, MDCK) of 37.3 µM and a selectivity ratio [2] of 1.

`CC1(C)[C@@H](O[C@@H]2O[C@H](C(=O)N[C@@H](CSCc3ccccc3)C(=O)O)[C@@H](O)[C@H](O)[C@H]2O[C@@H]2O[C@H](C(=O)N[C@@H](CSCc3ccccc3)C(=O)O)[C@@H](O)[C@H](O)[C@H]2O)CC[C@]2(C)[C@H]3C(=O)C=C4[C@@H]5C[C@@](C)(C(=O)O)CC[C@]5(C)CC[C@@]4(C)[C@]3(C)CC[C@@H]12` showed a CC50 ([1]; Influenza A virus, pdm09, MDCK) of 248 µM and a selectivity ratio [2] of 71.

`CC1(C)[C@@H](O[C@@H]2O[C@H](C(=O)N[C@@H](CCCCNC(=O)OCc3ccccc3)C(=O)O)[C@@H](O)[C@H](O)[C@H]2O[C@@H]2O[C@H](C(=O)N[C@@H](CCCCNC(=O)OCc3ccccc3)C(=O)O)[C@@H](O)[C@H](O)[C@H]2O)CC[C@]2(C)[C@H]3C(=O)C=C4[C@@H]5C[C@@](C)(C(=O)O)CC[C@]5(C)CC[C@@]4(C)[C@]3(C)CC[C@@H]12` gave a CC50 ([1]; Influenza A virus, pdm09, MDCK) of 155 µM and a selectivity ratio [2] of 3.

For `CC1(C)[C@@H](O[C@@H]2O[C@H](C(=O)N[C@@H]3O[C@H](CO)[C@@H](O)[C@H](O)[C@H]3O)[C@@H](O)[C@H](O)[C@H]2O[C@@H]2O[C@H](C(=O)N[C@@H]3O[C@H](CO)[C@@H](O)[C@H](O)[C@H]3O)[C@@H](O)[C@H](O)[C@H]2O)CC[C@]2(C)[C@H]3C(=O)C=C4[C@@H]5C[C@@](C)(C(=O)O)CC[C@]5(C)CC[C@@]4(C)[C@]3(C)CC[C@@H]12`, the CC50 ([1]; Influenza A virus, pdm09, MDCK) was 259 µM and the selectivity ratio [2] was 36.

Work on `COC(=O)C[C@H](NC(=O)[C@H]1O[C@@H](O[C@H]2[C@H](O[C@H]3CC[C@]4(C)[C@H]5C(=O)C=C6[C@H]7C[C@@](C)(C(=O)O)CC[C@]7(C)CC[C@@]6(C)[C@]5(C)CC[C@H]4C3(C)C)O[C@H](C(=O)N[C@@H](CC(=O)OC)C(=O)OC)[C@@H](O)[C@@H]2O)[C@H](O)[C@@H](O)[C@@H]1O)C(=O)OC` yielded a CC50 ([1]; Influenza A virus, pdm09, MDCK) of 38 µM and a selectivity ratio [2] of 4.

Work on `COC(=O)C[C@H](NC(=O)[C@H]1O[C@@H](O[C@H]2[C@H](O[C@H]3CC[C@]4(C)[C@H]5C(=O)C=C6[C@H]7C[C@@](C)(C(=O)O)CC[C@]7(C)CC[C@@]6(C)[C@]5(C)CC[C@H]4C3(C)C)O[C@H](C(=O)N[C@@H](CC(=O)OC)C(=O)O)[C@@H](O)[C@@H]2O)[C@H](O)[C@@H](O)[C@@H]1O)C(=O)O` yielded a CC50 ([1]; Influenza A virus, pdm09, MDCK) of 58.3 µM and a selectivity ratio [2] of 12.

For `COC(=O)[C@@]1(C)CC[C@]2(C)CC[C@]3(C)C(=CC(=O)[C@@H]4[C@@]5(C)CC[C@H](O[C@@H]6O[C@H](CO)[C@@H](O)[C@H](O)[C@H]6O[C@@H]6O[C@H](CO)[C@@H](O)[C@H](O)[C@H]6O)C(C)(C)[C@@H]5CC[C@]43C)[C@@H]2C1`, the CC50 ([1]; Influenza A virus, pdm09, MDCK) was 371 µM and the selectivity ratio [2] was 5.

For `CC1(C)[C@@H](O[C@@H]2O[C@H](C(=O)O)[C@@H](O)[C@H](O)[C@H]2O[C@@H]2O[C@H](C(=O)O)[C@@H](O)[C@H](O)[C@H]2O)CC[C@]2(C)C3=CC=C4[C@@H]5C[C@@](C)(C(=O)O)CC[C@]5(C)CC[C@@]4(C)[C@]3(C)CC[C@@H]12`, the CC50 ([1]; Influenza A virus, pdm09, MDCK) was 21.4 µM and the selectivity ratio [2] was 10.

For `CC1(C)[C@@H](OC2O[C@H](C(=O)O)[C@@H](O)[C@H](O)[C@H]2O[C@@H]2O[C@H](C(=O)O)[C@@H](O)[C@H](O)[C@H]2O)CC[C@]2(C)[C@H]3C(=O)C=C4C5C[C@@](C)(C(=O)O)CC[C@]5(C)CC[C@@]4(C)[C@]3(C)CC[C@@H]12` (single isomer, unassigned) [GLYCYRRHIZIN], the CC50 [1] was 47.5 µM, the “Selectivity Index” value [2] was 3 and the EC50 (MDCK) was 15.2 µM.

For `CC1(C)[C@@H](O[C@H]2O[C@H](C(=O)O)[C@@H](O)[C@H](O)[C@H]2O[C@@H]2O[C@H](C(=O)O)[C@@H](O)[C@H](O)[C@H]2O)CC[C@]2(C)[C@H]3C(=O)C=C4[C@@H]5C[C@@](C)(C(=O)O)CC[C@]5(C)CC[C@@]4(C)[C@]3(C)CC[C@@H]12` [GLYCYRRHIZIN], the CC50 [1] was 365 µM, the “Selectivity Index” value [2] was 1 and the EC50 (MDCK) was 365 µM.

`CC(N)C12CC3CC(CC(C3)C1)C2` (stereo not drawn) [RIMANTADINE] showed a CC50 ([1]; Influenza A virus, pdm09, MDCK) of 334 µM and a selectivity ratio [2] of 5.
